Test results as given in ChEMBL document CHEMBL1159129, “Novel amidino substituted 2-phenylbenzothiazoles: synthesis, antitumor evaluation in vitro and acute toxicity testing in vivo” (Bioorg Med Chem, 2010).

Legend:
HCT-116 = experiment: Growth inhibition of human HCT116 cells after 72 hrs by MTT assay; type: functional, cell-based; settings: HCT-116, 72 h
In short: (§1)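 Modified NCI protocol. Cells were plated on day 0 at 1-3 × 10^4 cells/mL according to doubling time. Agents were dissolved in DMSO (stock 4 × 10^-2 M) and serially diluted 10-fold in medium (10^-8–10^-4 M), with 72 h exposure. Viability by MTT (mitochondrial dehydrogenase). Four wells, three independent runs. IC50 from linear regression of the two concentrations flanking 50% growth.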

MOLT-4 = experiment: Growth inhibition of human MOLT4 cells after 72 hrs by MTT assay; type: functional, cell-based; settings: MOLT-4, 72 h
In short: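 MOLT-4 leukemia cells grown in suspension in RPMI with 10% FBS, 2 mM glutamine, penicillin/streptomycin, 5% CO2, 37 °C. Inoculated at 1-3 × 10^4 cells/mL. Compounds from 4 × 10^-2 M DMSO stock were tested at 10^-8 to 10^-4 M (10-fold steps) for 72 h, then MTT. Quadruplicates in three experiments. IC50 interpolated by linear regression around 50% growth; '>' highest concentration when not reached.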

NCI-H460 = experiment: Growth inhibition of human H460 cells after 72 hrs by MTT assay; type: functional, cell-based; settings: NCI-H460, 72 h
In short: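 H460 lung carcinoma cells grown as monolayers in DMEM with 10% FBS, 2 mM glutamine, penicillin/streptomycin, 5% CO2, 37 °C. Seeded day 0 at 1-3 × 10^4 cells/mL. DMSO stocks (4 × 10^-2 M) were diluted in medium to five 10-fold concentrations, 10^-8 to 10^-4 M, for 72 h. MTT read-out, quadruplicate, three experiments. IC50 by linear regression of concentrations bracketing 50% growth.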

MCF7 = experiment: Growth inhibition of human MCF7 cells after 72 hrs by MTT assay; type: functional, cell-based; settings: MCF7, 72 h; in short: as §1
SW-620 = experiment: Growth inhibition of human SW620 cells after 72 hrs by MTT assay; type: functional, cell-based; settings: SW-620, 72 h; in short: as §1
[1] = Acute toxicity in po dosed BALB/c mouse; type: organism-based; settings: in vivo
In short: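 Female nulliparous, non-pregnant BALB/c mice, 12 weeks old, housed singly; food withheld 3-4 h before and 1-2 h after dosing. Single gavage dose in physiological saline (sonicated 15 min at 69 °C just before use), 0.5 mL/25 g body mass. OECD 425 up-and-down procedure, one animal per 24 h, dose adjusted by prior outcome; LD50 by maximum likelihood (AOT425StatPgm), 95% confidence interval.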

Question: What does the source list for `c1cc(-c2nc3ccc(C4=NCCN4)cc3s2)ccc1C1=NCCN1`?
Answer: IC50 (HCT-116): 2 µM; IC50 (MOLT-4): 3 µM; IC50 (NCI-H460): 2 µM; IC50 (MCF7): 1 µM; IC50 (SW-620): 0.8 µM

Question: Which IC50 (HCT-116) does the source give for `Cl.Nc1ccc2nc(-c3ccc(C4=NCCN4)cc3)sc2c1` here?
Answer: The IC50 was 1 µM.

Question: And the LD50 [1]?
Answer: The LD50 was 250 mg/kg.

Question: And the IC50 (MOLT-4)?
Answer: The IC50 was 1 µM.

Question: And the IC50 (NCI-H460)?
Answer: Its IC50 is 0.3 µM.

Question: What about the IC50 (MCF7) of the same compound?
Answer: The IC50 was 1 µM.

Question: And the IC50 (SW-620)?
Answer: The IC50 was 0.3 µM.

Question: Which IC50 (HCT-116) does the source give for `N=C(N)c1ccc(-c2nc3ccc(C(=N)N)cc3s2)cc1` here?
Answer: The IC50 was 64 µM.

Question: And the IC50 (MOLT-4)?
Answer: Its IC50 is greater than 100 µM.

Question: And the IC50 (NCI-H460)?
Answer: Its IC50 is 78 µM.

Question: And the IC50 (MCF7)?
Answer: The IC50 was 11 µM.

Question: What about the IC50 (SW-620) of the same compound?
Answer: Its IC50 is greater than 100 µM.

Question: What does the source list for `O=[N+]([O-])c1ccc2nc(-c3ccc(C4=NCCN4)cc3)sc2c1`?
Answer: IC50 (HCT-116): 3 µM; IC50 (MOLT-4): 2 µM; IC50 (NCI-H460): 3 µM; IC50 (MCF7): 3 µM; IC50 (SW-620): 2 µM

Question: Which IC50 (HCT-116) does the source give for `Cl.Nc1ccc(-c2nc3ccc(C4=NCCN4)cc3s2)cc1` here?
Answer: The IC50 was 1 µM.

Question: And the LD50 [1]?
Answer: Its LD50 is 696 mg/kg.

Question: What about the IC50 (MOLT-4) of the same compound?
Answer: Its IC50 is 1 µM.

Question: What about the IC50 (NCI-H460) of the same compound?
Answer: Its IC50 is 0.4 µM.

Question: And the IC50 (MCF7)?
Answer: Its IC50 is 1.7 µM.

Question: What about the IC50 (SW-620) of the same compound?
Answer: The IC50 was 0.7 µM.

Question: What does the source list for `Cl.N=C(N)c1ccc2nc(-c3ccc(N)cc3)sc2c1`?
Answer: IC50 (HCT-116): 10 µM; LD50 [1]: 67.3 mg/kg; IC50 (MOLT-4): 3 µM; IC50 (NCI-H460): 4 µM; IC50 (MCF7): 9 µM; IC50 (SW-620): 7 µM

Question: For `N=C(N)c1ccc2nc(-c3ccc([N+](=O)[O-])cc3)sc2c1`, which IC50 (HCT-116) is on record?
Answer: The IC50 was 2 µM.

Question: What about the IC50 (MOLT-4) of the same compound?
Answer: Its IC50 is 2 µM.

Question: And the IC50 (NCI-H460)?
Answer: Its IC50 is 1 µM.

Question: What about the IC50 (MCF7) of the same compound?
Answer: Its IC50 is 2 µM.

Question: And the IC50 (SW-620)?
Answer: Its IC50 is 2 µM.

Question: With `Cl.N=C(N)c1ccc(-c2nc3ccc(N)cc3s2)cc1` as the compound, how does the IC50 (HCT-116) read?
Answer: Its IC50 is 3 µM.

Question: What about the LD50 [1] of the same compound?
Answer: Its LD50 is 250 mg/kg.

Question: And the IC50 (MOLT-4)?
Answer: The IC50 was 2 µM.

Question: And the IC50 (NCI-H460)?
Answer: The IC50 was 0.2 µM.

Question: And the IC50 (MCF7)?
Answer: The IC50 was 0.2 µM.

Question: And the IC50 (SW-620)?
Answer: The IC50 was 4 µM.

Question: What does the source list for `N=C(N)c1ccc(-c2nc3ccc([N+](=O)[O-])cc3s2)cc1`?
Answer: IC50 (HCT-116): 1 µM; IC50 (MOLT-4): 1 µM; IC50 (NCI-H460): 1 µM; IC50 (MCF7): 1 µM; IC50 (SW-620): 2 µM

Question: Which results are given for `O=[N+]([O-])c1ccc(-c2nc3ccc(C4=NCCN4)cc3s2)cc1`?
Answer: IC50 (HCT-116): 8 µM; IC50 (MOLT-4): 17 µM; IC50 (NCI-H460): 4 µM; IC50 (MCF7): 11 µM; IC50 (SW-620): 7 µM
